Where a SMILES comes first, the peptide text is derived from it.
What was measured:
[1] = Total plasma concentration of PMB, PMB1 and PMB2 by HPLC-MS/MS; format: in vivo, human; conditions: for Cmin (B1)/Cmin (B2): median (IQR)
Method in brief: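 Critically ill adults received IV PMB sulfate. Plasma was drawn at the sixth or later dose, 10 min after infusion end (Cmax) and just before dosing (Cmin), spun at 3500g, 2–8 °C for 10 min, and stored at −80 °C. Plasma plus polymyxin E internal standard underwent formic acid/acetonitrile extraction. Analysis used C18 gradient LC and positive MRM 402.1→101.15 (PMB1), 397.4→101.15 (PMB2). AKI was graded by RIFLE SCr criteria.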

patients = conditions: cited from earlier work
plasma protein = assay: Plasma protein binding rate by equilibrium dialysis; format: in vitro ADME; conditions: human, patient plasma, iv
Method in brief: (§1)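 Patient plasma from peak (10 min post-infusion) and trough (pre-dose) draws was dialysed against isotonic phosphate buffer, pH 7.4, across a semipermeable membrane at 37 °C for 5 h. Dialysate and plasma were matrix-matched with blank plasma or buffer, then extracted and quantified by LC–MS/MS as for total levels. fu = Cd/Cp. Total and free levels were compared by Spearman rank correlation.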

Free = format: in vivo, human; conditions: for Free Cmax / Free Cmin: equilibrium dialysis, median (IQR); for Correlation between total and free plasma concentrations: Spearman's rank correlation, Cmax and Cmin, Fig. 2
Method in brief: as §1

[2] = pH 7.4, Protein binding rate, Cmax sample, AKI group N = 25, equilibrium dialysis, phosphate buffer pH 7.4, 37 °C, 5 h, LC-MS/MS, median (IQR)
[3] = pH 7.4, Protein binding rate, Cmax sample, non-AKI group N = 64, equilibrium dialysis, phosphate buffer pH 7.4, 37 °C, 5 h, LC-MS/MS, median (IQR)
[4] = pH 7.4, Protein binding rate, Cmin sample, AKI group N = 25, equilibrium dialysis, phosphate buffer pH 7.4, 37 °C, 5 h, LC-MS/MS, median (IQR)
[5] = pH 7.4, Protein binding rate, Cmin sample, non-AKI group N = 64, equilibrium dialysis, phosphate buffer pH 7.4, 37 °C, 5 h, LC-MS/MS, median (IQR)

Molecule	Cmin (B1)/Cmin (B2) ([1]; AKI group N = 25)	Cmin (B1)/Cmin (B2) ([1]; non-AKI group N = 64)	Incidence of AKI (patients; colistin given iv as colistimethate sodium)	Optimal cut-off trough concentration for predicting nephrotoxicity (patients; colistin-related nephrotoxicity) [mg/L]	fraction unbound at 5 h (plasma protein; pH 7.4)	fraction unbound at 5 h (plasma protein; [2])	fraction unbound at 5 h (plasma protein; [3])	fraction unbound at 5 h (plasma protein; [4])	fraction unbound at 5 h (plasma protein; [5])	Free Cmax (Free; AKI group N = 25)	Free Cmin (Free; AKI group N = 25)	Correlation between total and free plasma concentrations (Free)	Free Cmax (Free; non-AKI group N = 64)	Free Cmin (Free; non-AKI group N = 64)	Cmax (B1), RIFLE category Failure (F) ([1]; 1 patient with AKI stage Failure, total plasma peak concentration)
CC[C@H](C)CCCCC(=O)N[C@@H](CCN)C(=O)N[C@H](C(=O)N[C@@H](CCN)C(=O)N[C@H]1CCNC(=O)[C@H]([C@@H](C)O)NC(=O)[C@H](CCN)NC(=O)[C@H](CCN)NC(=O)[C@H](CC(C)C)NC(=O)[C@@H](Cc2ccccc2)NC(=O)[C@H](CCN)NC1=O)[C@@H](C)O [PMB, polymyxin B] (HELM PEPTIDE1{[CC[C@H](C)CCCCC(=O)[*:2]].[Dab].T.[Dab].[Dab].[Dab].[dF].L.[Dab].[Dab].T}$PEPTIDE1,PEPTIDE1,5:R3-11:R2$$$V2.0)	3.37 (2.85–3.68)	3.27 (2.91–3.65)	–	–	–	–	–	–	–	–	–	–	–	–	–
colistin	–	–	30–76.1%	3.33	–	–	–	–	–	–	–	–	–	–	–
CC[C@H](C)CCCCC(=O)N[C@@H](CCN)C(=O)N[C@H](C(=O)N[C@@H](CCN)C(=O)N[C@H]1CCNC(=O)[C@H]([C@@H](C)O)NC(=O)[C@H](CCN)NC(=O)[C@H](CCN)NC(=O)[C@H](CC(C)C)NC(=O)[C@@H](Cc2ccccc2)NC(=O)[C@H](CCN)NC1=O)[C@@H](C)O [PMB1, polymyxin B1] (HELM PEPTIDE1{[CC[C@H](C)CCCCC(=O)[*:2]].[Dab].T.[Dab].[Dab].[Dab].[dF].L.[Dab].[Dab].T}$PEPTIDE1,PEPTIDE1,5:R3-11:R2$$$V2.0)	–	–	–	–	0.055	0.045	0.042	0.053	0.057	0.19 (0.12–0.26) μg/ml	0.05 (0.04–0.19) μg/ml	positively correlated	0.14 (0.11–0.18) μg/ml	0.07 (0.04–0.10) μg/ml	6.17
CC(C)CCCCC(=O)N[C@@H](CCN)C(=O)N[C@H](C(=O)N[C@@H](CCN)C(=O)N[C@H]1CCNC(=O)[C@H]([C@@H](C)O)NC(=O)[C@H](CCN)NC(=O)[C@H](CCN)NC(=O)[C@H](CC(C)C)NC(=O)[C@@H](Cc2ccccc2)NC(=O)[C@H](CCN)NC1=O)[C@@H](C)O [PMB2, polymyxin B2] (HELM PEPTIDE1{[CC(C)CCCCC(=O)[*:2]].[Dab].T.[Dab].[Dab].[Dab].[dF].L.[Dab].[Dab].T}$PEPTIDE1,PEPTIDE1,5:R3-11:R2$$$V2.0)	–	–	–	–	0.215	0.141	0.161	0.194	0.221	0.16 (0.14–0.19) μg/ml	0.07 (0.06–0.09) μg/ml	positively correlated	0.14 (0.11–0.18) μg/ml	0.07 (0.05–0.10) μg/ml	–

Source: paper PMC9334479 (Infectious Diseases and Therapy, 2022)
